The target in experiment [1] is T1, Pituitary adenylate cyclase-activating polypeptide type I receptor (Homo sapiens, UniProt P41586). Briefly: Agonist activity at human recombinant PAC1 receptor expressed in CHO cells assessed as PACAP38-induced calcium mobilization by FLIPR assay. The class given is functional, cell-based. The method, boiled down:
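CHO cells stably expressing recombinant human PAC1, plated 24 h before assay, loaded with fluo-4 AM for 60 min at 37 °C in the dark, then rinsed into HBSS for 15 min at 37 °C. EC50 and efficacy came from nonlinear regression; 4-10 independent assays in duplicate.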
In general terms: Calcium assays in cells follow changes in intracellular calcium, usually with a dye or a luminescent sensor.
Target sequence in this assay (P41586 whole entry): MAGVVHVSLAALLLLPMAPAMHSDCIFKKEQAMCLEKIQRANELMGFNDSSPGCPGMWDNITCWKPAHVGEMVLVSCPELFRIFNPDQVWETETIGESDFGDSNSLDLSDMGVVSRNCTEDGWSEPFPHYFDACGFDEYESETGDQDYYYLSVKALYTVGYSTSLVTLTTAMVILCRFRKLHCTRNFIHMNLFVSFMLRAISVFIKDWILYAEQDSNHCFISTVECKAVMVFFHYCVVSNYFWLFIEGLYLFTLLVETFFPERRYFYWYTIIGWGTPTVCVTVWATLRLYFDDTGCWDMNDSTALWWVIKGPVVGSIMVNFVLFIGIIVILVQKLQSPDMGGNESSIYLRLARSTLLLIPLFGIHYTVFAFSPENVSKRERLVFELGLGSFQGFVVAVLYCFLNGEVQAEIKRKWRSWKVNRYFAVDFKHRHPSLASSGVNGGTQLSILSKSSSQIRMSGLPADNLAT

Experiment [2] concerns the target T1, Pituitary adenylate cyclase-activating polypeptide type I receptor. Briefly: Agonist activity at human recombinant PAC1 receptor expressed in CHO cells assessed as PACAP38-induced calcium mobilization by FLIPR assay relative to PACAP38. The class given is functional, cell-based. The method, boiled down:
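CHO cells stably expressing recombinant human PAC1, plated 24 h before assay, loaded with fluo-4 AM for 60 min at 37 °C in the dark, then rinsed into HBSS for 15 min at 37 °C. Peptide was added 18 s into a 150 s read (ex 480/em 525 nm), at final concentrations of 1 × 10-12 to 1 × 10^-5 M. Response was normalised to 1 × 10^-5 M PACAP38 on each plate. EC50 and efficacy came from nonlinear regression; 4-10 independent assays in duplicate.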
Target sequence in this assay (P41586 21-468 limits assumed): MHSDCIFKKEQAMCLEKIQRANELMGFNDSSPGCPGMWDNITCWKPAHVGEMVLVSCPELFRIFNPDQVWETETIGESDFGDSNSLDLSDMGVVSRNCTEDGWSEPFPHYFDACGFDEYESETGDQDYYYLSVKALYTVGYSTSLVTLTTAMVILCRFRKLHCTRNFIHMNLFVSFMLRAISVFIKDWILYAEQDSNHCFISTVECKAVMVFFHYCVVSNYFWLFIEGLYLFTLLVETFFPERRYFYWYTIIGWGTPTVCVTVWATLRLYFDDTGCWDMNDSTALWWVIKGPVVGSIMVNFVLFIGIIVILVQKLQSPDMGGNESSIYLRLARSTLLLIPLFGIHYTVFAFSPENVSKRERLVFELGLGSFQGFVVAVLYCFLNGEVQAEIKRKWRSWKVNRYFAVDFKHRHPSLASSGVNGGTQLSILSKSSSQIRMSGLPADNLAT

The target is the same in experiment [3]. The experiment can be described thus: Displacement of [125I]Ac-PACAP27 from human recombinant PAC1 receptor expressed in CHO cells by gamma- counter. The class given is cell-based. (In general: Loss of bound radioactivity is the signal in a displacement assay; it reports binding, not function.)
Target sequence in this assay (P41586 whole entry): as the sequence (P41586 whole entry) above

Where a SMILES comes first, the peptide text is derived from it. [ ]: non-standard residue; d: D form. Aad = N[C@@H](CCCC(=O)O)C(=O)O; Aib = CC(C)(N)C(=O)O

As a reminder, the EC50 is the concentration giving half of the maximal effect. One may read the Emax as the size of the effect at its maximum, as opposed to the concentration needed. By IC50 is commonly meant the midpoint of a concentration-inhibition curve.

Regarding `CC[C@H](C)[C@@H](C(=O)N[C@@H](Cc1ccccc1)C(=O)N[C@H](C(=O)N[C@@H](CC(=O)O)C(=O)N[C@@H](CO)C(=O)N[C@@H](Cc1ccc(O)cc1)C(=O)N[C@@H](CO)C(=O)N[C@@H](CCCNC(=N)N)C(=O)N[C@@H](Cc1ccc(O)cc1)C(=O)N[C@@H](CCCNC(=N)N)C(=O)N[C@@H](CCCCN)C(=O)N[C@@H](CCC(N)=O)C(=O)N[C@@H](CCSC)C(=O)N[C@@H](C)C(=O)N[C@H](C(=O)N[C@@H](CCCCN)C(=O)N[C@@H](CCCCN)C(=O)N[C@@H](Cc1ccc(O)cc1)C(=O)N[C@@H](CC(C)C)C(=O)N[C@@H](C)C(=O)N[C@@H](C)C(=O)N[C@H](C(=O)N[C@@H](CC(C)C)C(N)=O)C(C)C)C(C)C)[C@@H](C)O)N(C)C(=O)CNC(=O)[C@H](CC(=O)O)NC(=O)[C@H](CO)NC(=O)[C@@H](N)Cc1cnc[nH]1`, the EC50 in experiment [1] stood at 1810 nM. For the same compound, the Emax in experiment [2] came to 34.5%. Also, the IC50 in experiment [3] stood at 1770 nM.

As for `CC[C@H](C)[C@H](NC(=O)CNC(=O)[C@H](CCCC(=O)O)NC(=O)[C@H](CO)NC(=O)[C@@H](N)Cc1cnc[nH]1)C(=O)N[C@@H](Cc1ccccc1)C(=O)N[C@H](C(=O)N[C@@H](CC(=O)O)C(=O)N[C@@H](CO)C(=O)N[C@@H](Cc1ccc(O)cc1)C(=O)N[C@@H](CO)C(=O)N[C@@H](CCCNC(=N)N)C(=O)N[C@@H](Cc1ccc(O)cc1)C(=O)N[C@@H](CCCNC(=N)N)C(=O)N[C@@H](CCCCN)C(=O)N[C@@H](CCC(N)=O)C(=O)N[C@@H](CCSC)C(=O)N[C@@H](C)C(=O)N[C@H](C(=O)N[C@@H](CCCCN)C(=O)N[C@@H](CCCCN)C(=O)N[C@@H](Cc1ccc(O)cc1)C(=O)N[C@@H](CC(C)C)C(=O)N[C@@H](C)C(=O)N[C@@H](C)C(=O)N[C@H](C(=O)N[C@@H](CC(C)C)C(N)=O)C(C)C)C(C)C)[C@@H](C)O`, the EC50 in experiment [1] turned out to be 834 nM. Moreover, the Emax in experiment [2] is 29.3%. The IC50 in experiment [3] came to 818 nM.

`CC[C@H](C)[C@H](NC(=O)[C@H](C)NC(=O)[C@H](CC(=O)O)NC(=O)[C@H](CO)NC(=O)[C@@H](N)Cc1cnc[nH]1)C(=O)N[C@@H](Cc1ccccc1)C(=O)N[C@H](C(=O)N[C@@H](CC(=O)O)C(=O)N[C@@H](CO)C(=O)N[C@@H](Cc1ccc(O)cc1)C(=O)N[C@@H](CO)C(=O)N[C@@H](CCCNC(=N)N)C(=O)N[C@@H](Cc1ccc(O)cc1)C(=O)N[C@@H](CCCNC(=N)N)C(=O)N[C@@H](CCCCN)C(=O)N[C@@H](CCC(N)=O)C(=O)N[C@@H](CCSC)C(=O)N[C@@H](C)C(=O)N[C@H](C(=O)N[C@@H](CCCCN)C(=O)N[C@@H](CCCCN)C(=O)N[C@@H](Cc1ccc(O)cc1)C(=O)N[C@@H](CC(C)C)C(=O)N[C@@H](C)C(=O)N[C@@H](C)C(=O)N[C@H](C(=O)N[C@@H](CC(C)C)C(=O)NCC(=O)N[C@@H](CCCCN)C(=O)N[C@@H](CCCNC(=N)N)C(=O)N[C@@H](Cc1ccc(O)cc1)C(=O)N[C@@H](CCCCN)C(=O)N[C@@H](CCC(N)=O)C(=O)N[C@@H](CCCNC(=N)N)C(=O)N[C@H](C(=O)N[C@@H](CCCCN)C(=O)N[C@@H](CC(N)=O)C(=O)N[C@@H](CCCCN)C(N)=O)C(C)C)C(C)C)C(C)C)[C@@H](C)O` (H-HSDAIFTDSYSRYRKQMAVKKYLAAVLGKRYKQRVKNK-NH2): in experiment [1], the EC50 was found to be 7.4 nM. The Emax in experiment [2] was found to be 90.2%. Further, the IC50 in experiment [3] is 9.84 nM.

Consider `CC[C@H](C)[C@H](NC(=O)CNC(=O)[C@H](CC(=O)O)NC(=O)[C@H](CO)NC(=O)[C@@H](N)Cc1cnc[nH]1)C(=O)N[C@@H](CC1CCCCC1)C(=O)N[C@H](C(=O)N[C@@H](CC(=O)O)C(=O)N[C@@H](CO)C(=O)N[C@@H](Cc1ccc(O)cc1)C(=O)N[C@@H](CO)C(=O)N[C@@H](CCCNC(=N)N)C(=O)N[C@@H](Cc1ccc(O)cc1)C(=O)N[C@@H](CCCNC(=N)N)C(=O)N[C@@H](CCCCN)C(=O)N[C@@H](CCC(N)=O)C(=O)N[C@@H](CCSC)C(=O)N[C@@H](C)C(=O)N[C@H](C(=O)N[C@@H](CCCCN)C(=O)N[C@@H](CCCCN)C(=O)N[C@@H](Cc1ccc(O)cc1)C(=O)N[C@@H](CC(C)C)C(=O)N[C@@H](C)C(=O)N[C@@H](C)C(=O)N[C@H](C(=O)N[C@@H](CC(C)C)C(N)=O)C(C)C)C(C)C)[C@@H](C)O`, for which, in experiment [1], the EC50 stood at 8.4 nM. Further, the Emax in experiment [2] was found to be 105%. Also, in experiment [3], the IC50 is 11 nM.

In the case of `CC[C@H](C)[C@H](NC(=O)CNC(=O)[C@H](CCCC(=O)O)NC(=O)[C@H](CO)NC(=O)[C@@H](N)Cc1cnc[nH]1)C(=O)N[C@@H](Cc1ccccc1)C(=O)N[C@H](C(=O)N[C@@H](CC(=O)O)C(=O)N[C@@H](CO)C(=O)N[C@@H](Cc1ccc(O)cc1)C(=O)N[C@@H](CO)C(=O)N[C@@H](CCCNC(=N)N)C(=O)N[C@@H](Cc1ccc(O)cc1)C(=O)N[C@@H](CCCNC(=N)N)C(=O)N[C@@H](CCCCN)C(=O)N[C@@H](CCC(N)=O)C(=O)N[C@@H](CCSC)C(=O)N[C@@H](C)C(=O)N[C@H](C(=O)N[C@@H](CCCCN)C(=O)N[C@@H](CCCCN)C(=O)N[C@@H](Cc1ccc(O)cc1)C(=O)N[C@@H](CC(C)C)C(=O)N[C@@H](C)C(=O)N[C@@H](C)C(=O)N[C@H](C(=O)N[C@@H](CC(C)C)C(=O)NCC(=O)N[C@@H](CCCCN)C(=O)N[C@@H](CCCNC(=N)N)C(=O)N[C@@H](Cc1ccc(O)cc1)C(=O)N[C@@H](CCCCN)C(=O)N[C@@H](CCC(N)=O)C(=O)N[C@@H](CCCNC(=N)N)C(=O)N[C@H](C(=O)N[C@@H](CCCCN)C(=O)N[C@@H](CC(N)=O)C(=O)N[C@@H](CCCCN)C(N)=O)C(C)C)C(C)C)C(C)C)[C@@H](C)O` (H-HS[Aad]GIFTDSYSRYRKQMAVKKYLAAVLGKRYKQRVKNK-NH2), the EC50 in experiment [1] was found to be 37.6 nM. Also, in experiment [2], the Emax is 18.2%. For the same compound, the IC50 in experiment [3] came out at 12.5 nM.

For `CC[C@H](C)[C@H](NC(=O)C(C)(C)NC(=O)[C@H](CC(=O)O)NC(=O)[C@H](CO)NC(=O)[C@@H](N)Cc1cnc[nH]1)C(=O)N[C@@H](Cc1ccccc1)C(=O)N[C@H](C(=O)N[C@@H](CC(=O)O)C(=O)N[C@@H](CO)C(=O)N[C@@H](Cc1ccc(O)cc1)C(=O)N[C@@H](CO)C(=O)N[C@@H](CCCNC(=N)N)C(=O)N[C@@H](Cc1ccc(O)cc1)C(=O)N[C@@H](CCCNC(=N)N)C(=O)N[C@@H](CCCCN)C(=O)N[C@@H](CCC(N)=O)C(=O)N[C@@H](CCSC)C(=O)N[C@@H](C)C(=O)N[C@H](C(=O)N[C@@H](CCCCN)C(=O)N[C@@H](CCCCN)C(=O)N[C@@H](Cc1ccc(O)cc1)C(=O)N[C@@H](CC(C)C)C(=O)N[C@@H](C)C(=O)N[C@@H](C)C(=O)N[C@H](C(=O)N[C@@H](CC(C)C)C(=O)NCC(=O)N[C@@H](CCCCN)C(=O)N[C@@H](CCCNC(=N)N)C(=O)N[C@@H](Cc1ccc(O)cc1)C(=O)N[C@@H](CCCCN)C(=O)N[C@@H](CCC(N)=O)C(=O)N[C@@H](CCCNC(=N)N)C(=O)N[C@H](C(=O)N[C@@H](CCCCN)C(=O)N[C@@H](CC(N)=O)C(=O)N[C@@H](CCCCN)C(N)=O)C(C)C)C(C)C)C(C)C)[C@@H](C)O` (H-HSD[Aib]IFTDSYSRYRKQMAVKKYLAAVLGKRYKQRVKNK-NH2), in experiment [1], the EC50 turned out to be 3.3 nM. Besides, the Emax in experiment [2] is 84%. In experiment [3], the IC50 turned out to be 9.2 nM.

For the compound `CC[C@H](C)[C@H](NC(=O)CNC(=O)[C@H](CC(=O)O)NC(=O)[C@H](CO)NC(=O)[C@@H](N)Cc1cnc[nH]1)C(=O)N[C@@H](Cc1ccccc1)C(=O)N(C)[C@H](C(=O)N[C@@H](CC(=O)O)C(=O)N[C@@H](CO)C(=O)N[C@@H](Cc1ccc(O)cc1)C(=O)N[C@@H](CO)C(=O)N[C@@H](CCCNC(=N)N)C(=O)N[C@@H](Cc1ccc(O)cc1)C(=O)N[C@@H](CCCNC(=N)N)C(=O)N[C@@H](CCCCN)C(=O)N[C@@H](CCC(N)=O)C(=O)N[C@@H](CCSC)C(=O)N[C@@H](C)C(=O)N[C@H](C(=O)N[C@@H](CCCCN)C(=O)N[C@@H](CCCCN)C(=O)N[C@@H](Cc1ccc(O)cc1)C(=O)N[C@@H](CC(C)C)C(=O)N[C@@H](C)C(=O)N[C@@H](C)C(=O)N[C@H](C(=O)N[C@@H](CC(C)C)C(N)=O)C(C)C)C(C)C)[C@@H](C)O`, the EC50 in experiment [1] is 2120 nM. For the same compound, the Emax in experiment [2] came out at 35.4%. For the same compound, the IC50 in experiment [3] worked out at 2040 nM.

For `CSCC[C@H](NC(=O)[C@H](CCC(N)=O)NC(=O)[C@H](CCCCN)NC(=O)[C@H](CCCNC(=N)N)NC(=O)[C@H](Cc1ccc(O)cc1)NC(=O)[C@H](CCCNC(=N)N)NC(=O)[C@H](CO)NC(=O)[C@H](Cc1ccc(O)cc1)NC(=O)[C@H](CO)NC(=O)[C@H](CC(=O)O)NC(=O)[C@@H](NC(=O)[C@H](Cc1ccccc1)NC(=O)[C@H](C)NC(=O)CNC(=O)[C@H](CC(=O)O)NC(=O)[C@H](CO)NC(=O)[C@@H](N)Cc1cnc[nH]1)[C@@H](C)O)C(=O)N[C@@H](C)C(=O)N[C@H](C(=O)N[C@@H](CCCCN)C(=O)N[C@@H](CCCCN)C(=O)N[C@@H](Cc1ccc(O)cc1)C(=O)N[C@@H](CC(C)C)C(=O)N[C@@H](C)C(=O)N[C@@H](C)C(=O)N[C@H](C(=O)N[C@@H](CC(C)C)C(=O)NCC(=O)N[C@@H](CCCCN)C(=O)N[C@@H](CCCNC(=N)N)C(=O)N[C@@H](Cc1ccc(O)cc1)C(=O)N[C@@H](CCCCN)C(=O)N[C@@H](CCC(N)=O)C(=O)N[C@@H](CCCNC(=N)N)C(=O)N[C@H](C(=O)N[C@@H](CCCCN)C(=O)N[C@@H](CC(N)=O)C(=O)N[C@@H](CCCCN)C(N)=O)C(C)C)C(C)C)C(C)C` (H-HSDGAFTDSYSRYRKQMAVKKYLAAVLGKRYKQRVKNK-NH2), the EC50 in experiment [1] came to 9.6 nM. In addition, the Emax in experiment [2] amounted to 88.3%. The IC50 in experiment [3] was determined as 34.4 nM.

The values are drawn from ChEMBL document CHEMBL1138520, “Molecular and conformational determinants of pituitary adenylate cyclase-activating polypeptide (PACAP) for activation of the PAC1 receptor” (J Med Chem, 2009).
